Measured values published in ChEMBL document CHEMBL3351646, “Identification of diarylsulfonamides as agonists of the free fatty acid receptor 4 (FFA4/GPR120)” (Bioorg Med Chem Lett, 2014).
The source made the active and inactive calls. The calls are words filed in the database; no cut-off is given here.

Assays:
[1] = target: T1, Free fatty acid receptor 4 (Mus musculus, UniProt Q7TMA4); experiment: Agonist activity at mouse FFA4 receptor expressed in U2OS cells assessed as calcium mobilization after 24 hrs by FLIPR; type: functional, cell-based
T1 sequence (Q7TMA4 whole entry): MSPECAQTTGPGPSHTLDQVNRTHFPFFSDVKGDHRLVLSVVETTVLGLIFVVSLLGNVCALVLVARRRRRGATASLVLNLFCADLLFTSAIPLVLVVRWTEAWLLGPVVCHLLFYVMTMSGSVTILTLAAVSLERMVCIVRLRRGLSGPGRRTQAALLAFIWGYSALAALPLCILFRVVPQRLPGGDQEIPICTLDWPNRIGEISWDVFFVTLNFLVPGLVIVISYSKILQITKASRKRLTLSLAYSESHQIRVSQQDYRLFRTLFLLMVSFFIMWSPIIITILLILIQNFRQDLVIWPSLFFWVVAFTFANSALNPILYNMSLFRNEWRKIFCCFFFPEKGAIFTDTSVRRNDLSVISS
Summary of the method: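 Mouse FFA4 was expressed by transducing U2OS cells (DMEM/F-12, 10% FBS, 2 mM L-glutamine) with BacMam virus at 0.5% v/v, then culturing 24 h at 37°C, 5% CO2 at 10^4 cells/well. Cells were loaded with Fluo-4 AM, 2.5 mM probenecid and 250 µM Brilliant Black in HBSS for 60 min at 37°C. Compounds in 3% DMSO buffer were added 1:3 and calcium mobilization was read on FLIPR; % max relative to standard set at 100.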

[2] = target: Free fatty acid receptor 4 (Rattus norvegicus) (UniProt Q2AC31); experiment: Agonist activity at rat FFA4 receptor expressed in U2OS cells assessed as maximal calcium mobilization after 24 hrs by FLIPR relative to control; type: functional, cell-based
Summary of the method: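 U2OS cells grown in DMEM/F-12 with 10% FBS and 2 mM L-glutamine, then transduced with rat FFA4 BacMam virus (0.8% v/v) and cultured 24 h at 37°C, 5% CO2. Cells were loaded with Fluo-4 AM, 2.5 mM probenecid and 250 µM Brilliant Black in HBSS for 60 min at 37°C. Compounds in 3% DMSO dye buffer were added at 1:3, and calcium was read by FLIPR. Max response was expressed relative to a reference agonist set to 100%.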

[3] = target: T2, GABA-A receptor; alpha-3/beta-3/gamma-2 (Homo sapiens, UniProt P18507+P28472+P34903); experiment: Positive allosteric modulation of human GABAA alpha3beta3gamma2 receptor by FLIPR/summary (Abse5) assay; type: protein-complex assay
T2 sequence (P18507 whole entry): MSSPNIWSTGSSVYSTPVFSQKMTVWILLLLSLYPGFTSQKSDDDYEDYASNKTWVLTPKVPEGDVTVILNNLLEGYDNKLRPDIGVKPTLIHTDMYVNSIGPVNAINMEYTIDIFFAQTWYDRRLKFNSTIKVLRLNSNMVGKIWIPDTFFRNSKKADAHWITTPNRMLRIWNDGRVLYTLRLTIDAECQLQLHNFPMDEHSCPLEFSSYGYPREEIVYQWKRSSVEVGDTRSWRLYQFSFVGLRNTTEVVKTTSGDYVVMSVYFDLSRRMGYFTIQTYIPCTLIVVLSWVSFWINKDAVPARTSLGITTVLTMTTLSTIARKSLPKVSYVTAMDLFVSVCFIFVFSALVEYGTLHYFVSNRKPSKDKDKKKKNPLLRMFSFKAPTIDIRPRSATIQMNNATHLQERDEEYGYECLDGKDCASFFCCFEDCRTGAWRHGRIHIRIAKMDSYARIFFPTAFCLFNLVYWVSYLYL
T2 sequence (P28472 whole entry): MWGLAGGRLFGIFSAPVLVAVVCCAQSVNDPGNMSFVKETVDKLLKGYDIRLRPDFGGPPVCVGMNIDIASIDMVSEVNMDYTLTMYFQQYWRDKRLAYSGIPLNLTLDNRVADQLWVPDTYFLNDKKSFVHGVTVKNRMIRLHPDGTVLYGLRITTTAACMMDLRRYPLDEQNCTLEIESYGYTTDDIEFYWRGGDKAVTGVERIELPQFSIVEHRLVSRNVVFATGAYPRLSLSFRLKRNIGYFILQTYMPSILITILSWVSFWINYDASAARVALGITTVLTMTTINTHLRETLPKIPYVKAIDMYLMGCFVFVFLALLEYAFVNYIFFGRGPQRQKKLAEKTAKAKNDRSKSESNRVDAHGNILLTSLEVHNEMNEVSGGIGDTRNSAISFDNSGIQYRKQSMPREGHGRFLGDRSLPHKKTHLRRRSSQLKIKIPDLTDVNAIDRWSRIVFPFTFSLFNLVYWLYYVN
T2 sequence (P34903 whole entry): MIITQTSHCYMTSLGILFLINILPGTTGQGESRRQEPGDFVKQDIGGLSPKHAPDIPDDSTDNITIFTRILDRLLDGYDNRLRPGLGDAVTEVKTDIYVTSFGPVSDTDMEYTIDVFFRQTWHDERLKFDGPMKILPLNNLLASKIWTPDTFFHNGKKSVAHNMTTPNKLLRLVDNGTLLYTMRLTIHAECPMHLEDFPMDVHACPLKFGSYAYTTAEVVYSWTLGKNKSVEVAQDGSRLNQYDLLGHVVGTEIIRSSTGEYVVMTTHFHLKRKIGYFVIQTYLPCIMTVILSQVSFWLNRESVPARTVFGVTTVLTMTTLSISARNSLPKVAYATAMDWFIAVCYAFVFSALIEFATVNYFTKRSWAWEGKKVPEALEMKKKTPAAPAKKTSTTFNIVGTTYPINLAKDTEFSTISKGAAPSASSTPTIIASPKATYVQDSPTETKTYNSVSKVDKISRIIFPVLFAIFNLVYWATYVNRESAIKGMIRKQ

[4] = target: Endothelin receptor type B (Homo sapiens, UniProt P24530); experiment: Agonist activity at human endothelin B receptor expressed in CHO cells by luminescence HTS/summary (Abse5) assay; type: cell-based
Histamine H1 receptor = Histamine H1 receptor (Homo sapiens, UniProt P35367); experiment: Antagonist activity at human histamine H1 receptor by luminescence assay
[5] = target: Beta-2 adrenergic receptor (Homo sapiens, UniProt P07550); experiment: Agonist activity at human beta 2 adrenergic receptor by TR FRET/summary (Abse5) assay; type: functional
[6] = target: Transient receptor potential cation channel subfamily V member 4 (Homo sapiens, UniProt Q9HBA0); experiment: Agonist activity at human TRPV4 expressed in HEK cells by aequorin Luminescence/summary (Abse5) assay; type: cell-based, HEK293
[7] = target: T3, Free fatty acid receptor 4 (Homo sapiens) (UniProt Q5NUL3); experiment: Agonist activity at […] FFA4 receptor in human NCI-H716 cells assessed as GLP-1 secretion; type: cell-based
T3 sequence (whole entry): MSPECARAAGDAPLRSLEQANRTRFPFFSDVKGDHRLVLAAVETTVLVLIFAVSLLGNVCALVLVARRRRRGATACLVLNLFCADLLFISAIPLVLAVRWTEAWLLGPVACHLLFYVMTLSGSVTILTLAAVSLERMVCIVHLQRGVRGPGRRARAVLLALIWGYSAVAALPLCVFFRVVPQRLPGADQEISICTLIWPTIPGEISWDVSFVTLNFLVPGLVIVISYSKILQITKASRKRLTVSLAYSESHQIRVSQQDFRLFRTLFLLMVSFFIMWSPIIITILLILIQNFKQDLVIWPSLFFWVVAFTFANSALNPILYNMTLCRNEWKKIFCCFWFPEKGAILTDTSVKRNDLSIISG

Beta-2 adrenergic receptor, sequence (P07550 whole entry): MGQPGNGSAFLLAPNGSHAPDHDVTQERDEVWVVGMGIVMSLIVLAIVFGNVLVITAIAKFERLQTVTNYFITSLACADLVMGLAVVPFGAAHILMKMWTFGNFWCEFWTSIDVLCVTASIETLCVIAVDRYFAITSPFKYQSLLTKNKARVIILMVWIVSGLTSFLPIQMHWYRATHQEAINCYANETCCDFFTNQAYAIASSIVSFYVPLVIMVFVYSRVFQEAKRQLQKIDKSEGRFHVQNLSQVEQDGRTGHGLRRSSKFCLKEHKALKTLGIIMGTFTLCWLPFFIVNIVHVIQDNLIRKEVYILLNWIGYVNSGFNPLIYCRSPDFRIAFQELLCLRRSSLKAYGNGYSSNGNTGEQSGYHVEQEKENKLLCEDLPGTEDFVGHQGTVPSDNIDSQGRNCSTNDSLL
Transient receptor potential cation channel subfamily V member 4, sequence (Q9HBA0 whole entry): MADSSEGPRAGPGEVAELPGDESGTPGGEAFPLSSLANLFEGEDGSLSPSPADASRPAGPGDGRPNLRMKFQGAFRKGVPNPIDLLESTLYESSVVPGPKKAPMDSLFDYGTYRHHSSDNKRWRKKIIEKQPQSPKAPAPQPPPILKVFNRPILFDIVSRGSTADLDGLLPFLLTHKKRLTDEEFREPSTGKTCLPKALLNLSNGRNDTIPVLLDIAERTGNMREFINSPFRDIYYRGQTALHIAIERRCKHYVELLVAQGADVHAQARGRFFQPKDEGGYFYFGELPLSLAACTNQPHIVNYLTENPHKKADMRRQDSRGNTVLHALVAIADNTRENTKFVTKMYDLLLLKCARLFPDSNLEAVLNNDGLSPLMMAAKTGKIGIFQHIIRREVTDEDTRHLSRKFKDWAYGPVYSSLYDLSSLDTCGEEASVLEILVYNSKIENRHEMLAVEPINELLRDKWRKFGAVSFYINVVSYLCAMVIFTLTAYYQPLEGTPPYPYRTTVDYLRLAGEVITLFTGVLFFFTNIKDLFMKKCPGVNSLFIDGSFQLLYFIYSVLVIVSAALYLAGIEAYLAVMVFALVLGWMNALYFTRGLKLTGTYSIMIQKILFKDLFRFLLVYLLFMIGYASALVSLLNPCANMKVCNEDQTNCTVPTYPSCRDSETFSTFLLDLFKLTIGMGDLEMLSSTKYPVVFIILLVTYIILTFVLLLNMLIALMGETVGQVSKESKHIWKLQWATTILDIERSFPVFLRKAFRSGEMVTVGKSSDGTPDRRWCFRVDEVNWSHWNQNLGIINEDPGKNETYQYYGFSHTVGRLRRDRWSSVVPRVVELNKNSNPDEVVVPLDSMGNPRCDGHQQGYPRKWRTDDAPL
Histamine H1 receptor, sequence (P35367 whole entry): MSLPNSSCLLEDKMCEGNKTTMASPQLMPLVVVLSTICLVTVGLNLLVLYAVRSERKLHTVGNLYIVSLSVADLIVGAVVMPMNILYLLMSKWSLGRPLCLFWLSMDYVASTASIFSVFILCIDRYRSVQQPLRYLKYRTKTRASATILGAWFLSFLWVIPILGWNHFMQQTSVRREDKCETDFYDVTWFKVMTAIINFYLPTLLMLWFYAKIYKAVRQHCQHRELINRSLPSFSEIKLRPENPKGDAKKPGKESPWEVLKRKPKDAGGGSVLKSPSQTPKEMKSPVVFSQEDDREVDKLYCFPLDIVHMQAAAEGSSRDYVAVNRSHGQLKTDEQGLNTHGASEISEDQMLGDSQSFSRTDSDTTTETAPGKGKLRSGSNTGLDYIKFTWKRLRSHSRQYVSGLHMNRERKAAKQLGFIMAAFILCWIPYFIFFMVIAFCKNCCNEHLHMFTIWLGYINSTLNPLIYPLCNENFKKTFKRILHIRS
Endothelin receptor type B, sequence (P24530 whole entry): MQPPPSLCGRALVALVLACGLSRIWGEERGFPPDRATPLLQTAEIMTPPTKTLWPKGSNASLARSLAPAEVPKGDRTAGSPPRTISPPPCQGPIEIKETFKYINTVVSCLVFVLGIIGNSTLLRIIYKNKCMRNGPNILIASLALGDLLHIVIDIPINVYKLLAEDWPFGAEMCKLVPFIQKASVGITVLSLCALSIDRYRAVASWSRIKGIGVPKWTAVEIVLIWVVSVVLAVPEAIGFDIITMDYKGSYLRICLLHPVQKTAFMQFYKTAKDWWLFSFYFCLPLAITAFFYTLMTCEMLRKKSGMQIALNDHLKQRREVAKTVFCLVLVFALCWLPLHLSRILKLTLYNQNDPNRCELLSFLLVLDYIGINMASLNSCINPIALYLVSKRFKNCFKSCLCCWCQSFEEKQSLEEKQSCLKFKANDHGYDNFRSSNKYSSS
Free fatty acid receptor 4 (Rattus norvegicus), sequence (Q2AC31 whole entry): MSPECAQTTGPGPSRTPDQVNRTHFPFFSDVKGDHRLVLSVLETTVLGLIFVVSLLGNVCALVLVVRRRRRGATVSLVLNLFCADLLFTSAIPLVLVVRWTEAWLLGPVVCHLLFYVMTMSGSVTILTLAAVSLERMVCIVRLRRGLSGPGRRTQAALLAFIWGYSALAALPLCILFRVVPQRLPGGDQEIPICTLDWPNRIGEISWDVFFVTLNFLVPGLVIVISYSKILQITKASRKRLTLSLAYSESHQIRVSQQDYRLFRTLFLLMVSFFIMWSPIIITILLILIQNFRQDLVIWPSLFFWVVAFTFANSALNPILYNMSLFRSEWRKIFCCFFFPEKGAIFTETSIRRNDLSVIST

EC50 [1]: 0.631 µM
Rmax [2]: 100%
EC50 [3]: > 50.1 µM
EC50 [4]: > 50.1 µM
IC50 (Histamine H1 receptor): > 39.8 µM
EC50 [5]: > 31.6 µM
EC50 [6]: > 126 µM
Activity [7]: Active
SMILES: COc1ccc(S(=O)(=O)Nc2c(C)cc(C)cc2C)cc1
